Reference: ChEMBL document CHEMBL1221214, “Cytosporone B is an agonist for nuclear orphan receptor Nur77” (Nat Chem Biol, 2008)
Converted amounts (≈) assume the structure as drawn. The source made the active and inactive calls. No cut-off for these calls is given here.

How the values were obtained:
[1] = molecular target: T1, Nuclear receptor subfamily 4immunitygroup A member 1 (Homo sapiens, UniProt P22736); assay: Binding affinity to NuR77-LBD receptor expressed in human BGC823 cells; format: cell-based, BGC-823
T1 sequence (P22736 whole entry, the tested form may be a part): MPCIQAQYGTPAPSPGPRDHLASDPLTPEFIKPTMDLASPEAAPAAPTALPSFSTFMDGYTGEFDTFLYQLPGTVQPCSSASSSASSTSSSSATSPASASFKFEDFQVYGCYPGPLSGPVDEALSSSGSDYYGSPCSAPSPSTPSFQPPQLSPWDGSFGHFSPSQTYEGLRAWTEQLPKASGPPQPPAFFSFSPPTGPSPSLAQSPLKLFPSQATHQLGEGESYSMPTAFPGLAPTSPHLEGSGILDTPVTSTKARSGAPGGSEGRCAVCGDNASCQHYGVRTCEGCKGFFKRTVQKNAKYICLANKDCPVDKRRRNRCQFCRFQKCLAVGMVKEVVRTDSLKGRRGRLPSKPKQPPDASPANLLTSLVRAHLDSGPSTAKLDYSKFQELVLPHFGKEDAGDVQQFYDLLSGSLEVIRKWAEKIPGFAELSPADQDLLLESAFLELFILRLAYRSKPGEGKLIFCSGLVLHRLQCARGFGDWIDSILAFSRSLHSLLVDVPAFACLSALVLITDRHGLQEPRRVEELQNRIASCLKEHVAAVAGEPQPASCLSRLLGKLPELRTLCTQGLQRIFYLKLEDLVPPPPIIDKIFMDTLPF

[2] = molecular target: T1, Nuclear receptor subfamily 4immunitygroup A member 1; assay: Binding affinity to GST-tagged nuclear orphan receptor Nur77 at 25 degC by fluorescence quenching analysis
Procedure, shortened: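 GST-Nur77 intrinsic fluorescence (emission maximum 336 nm) monitored while increasing Csn-B amounts were added; inner-filter contribution estimated with GST alone and subtracted to give corrected quenching curves.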

[3] = molecular target: T1, Nuclear receptor subfamily 4immunitygroup A member 1; assay: Binding affinity to nuclear orphan receptor Nur77-DNA binding domain at 5 uM by fluorescence quenching analysis
[4] = molecular target: Nuclear receptor subfamily 4 group A member 2 (Homo sapiens) (UniProt P43354); assay: Agonist activity at nuclear orphan receptor Nurr1 expressed in human BGC823 cells co-transfected with fused GAL4-Nurr1(LBD) assessed as transactivation after 12 hrs by transactivation assay; format: functional, cell-based; settings: BGC-823
Nuclear receptor subfamily 4 group A member 2 (Homo sapiens), sequence (P43354 whole entry, the tested form may be a part): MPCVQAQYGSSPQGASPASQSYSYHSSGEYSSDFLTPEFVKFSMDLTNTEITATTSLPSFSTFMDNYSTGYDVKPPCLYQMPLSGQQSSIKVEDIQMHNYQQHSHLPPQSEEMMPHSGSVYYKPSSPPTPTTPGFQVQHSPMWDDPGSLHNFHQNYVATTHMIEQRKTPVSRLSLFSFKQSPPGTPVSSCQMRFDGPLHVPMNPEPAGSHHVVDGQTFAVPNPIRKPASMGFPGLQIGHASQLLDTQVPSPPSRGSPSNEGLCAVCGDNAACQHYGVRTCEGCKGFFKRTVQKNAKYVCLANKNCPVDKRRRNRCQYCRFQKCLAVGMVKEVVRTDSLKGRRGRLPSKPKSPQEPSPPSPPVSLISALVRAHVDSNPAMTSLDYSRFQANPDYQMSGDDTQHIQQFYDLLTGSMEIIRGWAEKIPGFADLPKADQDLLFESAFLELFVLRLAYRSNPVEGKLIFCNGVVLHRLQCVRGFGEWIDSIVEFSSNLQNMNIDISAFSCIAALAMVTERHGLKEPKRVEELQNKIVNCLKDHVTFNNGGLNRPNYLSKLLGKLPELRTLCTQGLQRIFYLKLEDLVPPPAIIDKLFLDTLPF

[5] = molecular target: T1, Nuclear receptor subfamily 4immunitygroup A member 1; assay: Agonist activity at nuclear orphan receptor Nur77 in human BGC823 cells bearing beta-galactosidase expression vector assessed as transcriptional activation of NurRE reporter gene after 12 hrs by luciferase assay; format: functional, cell-based; settings: BGC-823
[6] = molecular target: Nuclear receptor subfamily 4 group A member 3 (Homo sapiens) (UniProt Q92570); assay: Agonist activity at nuclear orphan receptor NOR1 expressed in human BGC823 cells co-transfected with fused GAL4-NOR1(LBD) assessed as transactivation after 12 hrs by transactivation assay; format: functional, cell-based; settings: BGC-823
Nuclear receptor subfamily 4 group A member 3 (Homo sapiens), sequence (Q92570 whole entry, the tested form may be a part): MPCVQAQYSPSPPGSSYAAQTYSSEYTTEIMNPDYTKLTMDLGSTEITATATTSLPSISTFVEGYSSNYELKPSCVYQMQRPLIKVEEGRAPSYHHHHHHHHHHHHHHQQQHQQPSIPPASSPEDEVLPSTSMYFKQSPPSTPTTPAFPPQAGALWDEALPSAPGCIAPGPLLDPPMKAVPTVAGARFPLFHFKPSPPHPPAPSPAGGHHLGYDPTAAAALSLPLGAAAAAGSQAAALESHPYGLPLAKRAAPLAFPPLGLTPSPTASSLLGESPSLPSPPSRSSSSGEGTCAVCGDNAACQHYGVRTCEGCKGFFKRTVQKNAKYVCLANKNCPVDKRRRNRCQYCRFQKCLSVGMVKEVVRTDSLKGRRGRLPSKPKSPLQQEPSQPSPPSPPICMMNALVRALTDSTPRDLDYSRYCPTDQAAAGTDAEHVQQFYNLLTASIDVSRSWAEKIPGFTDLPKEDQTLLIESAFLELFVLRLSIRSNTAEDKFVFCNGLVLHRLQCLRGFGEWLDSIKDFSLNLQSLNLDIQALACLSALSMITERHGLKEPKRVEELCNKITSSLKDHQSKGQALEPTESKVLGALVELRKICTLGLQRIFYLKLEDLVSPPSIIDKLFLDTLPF

HepG2 = assay: Antiproliferative activity against human HepG2 cells assessed as number of viable cells after 72 hrs by MTT assay; format: functional, cell-based
[7] = molecular target: Nuclear receptor subfamily 4 group A member 1 (Mus musculus) (UniProt P12813); assay: Agonist activity at Nur77 in wild-type mouse C57BL/6 assessed as phosphofructokinase mRNA at 50 mg/kg, ip within 30 to 300 mins by real-time PCR analysis; format: functional, organism-based; parameters: dose 50 mg/kg
Nuclear receptor subfamily 4 group A member 1 (Mus musculus), sequence (P12813 whole entry): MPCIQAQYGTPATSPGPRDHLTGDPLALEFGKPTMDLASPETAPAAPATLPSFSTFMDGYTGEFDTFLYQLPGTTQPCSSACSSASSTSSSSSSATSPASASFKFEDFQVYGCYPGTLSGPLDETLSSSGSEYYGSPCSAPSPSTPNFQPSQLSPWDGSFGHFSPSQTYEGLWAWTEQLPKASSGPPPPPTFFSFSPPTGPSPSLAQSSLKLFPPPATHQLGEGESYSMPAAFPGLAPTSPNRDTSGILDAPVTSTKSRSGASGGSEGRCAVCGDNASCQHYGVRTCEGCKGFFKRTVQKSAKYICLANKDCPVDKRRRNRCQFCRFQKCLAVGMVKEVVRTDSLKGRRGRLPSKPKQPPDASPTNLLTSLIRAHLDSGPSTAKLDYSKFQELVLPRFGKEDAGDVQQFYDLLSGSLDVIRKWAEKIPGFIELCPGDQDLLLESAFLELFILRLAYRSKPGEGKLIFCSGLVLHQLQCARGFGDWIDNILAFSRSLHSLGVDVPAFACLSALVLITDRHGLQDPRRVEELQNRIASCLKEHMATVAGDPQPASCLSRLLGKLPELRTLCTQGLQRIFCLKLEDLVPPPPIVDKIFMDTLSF

[8] = molecular target: Nuclear receptor subfamily 4 group A member 1 (Mus musculus) (UniProt P12813); assay: Agonist activity at Nur77 in insulin treated mouse C57BL/6 assessed as fructose-1,6-bisphosphatase mRNA after 60 mins by real-time PCR relative to control; format: functional
Mus musculus [9] = assay: Increase in blood glucose level in Nr4a1 deficient mouse C57BL/6 at 50 mg/kg, ip within 30 mins; format: functional; settings: route intraperitoneal
Procedure, shortened: (§1)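 C57BL/6 mice (wild-type or Nr4a1-/-, six weeks old) fasted 16 h with water, then given 50 mg kg-1 intraperitoneally. DMSO (50 μl) or injection without vehicle served as controls. Tail-vein blood glucose was read by glucometer at 15, 30, 60, 90, 120, 180 and 300 min. Means ± s.e.m.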

[10] = molecular target: T1, Nuclear receptor subfamily 4immunitygroup A member 1; assay: Binding affinity to Nur77 receptor expressed in human BGC823 cells; format: cell-based, BGC-823
L02 = assay: Antiproliferative activity against human HL7702 cells assessed as number of viable cells after 72 hrs by MTT assay; format: functional, cell-based
NIH3T3 = assay: Antiproliferative activity against mouse NIH/3T3 cells assessed as number of viable cells after 72 hrs by MTT assay; format: functional, cell-based
[11] = molecular target: T1, Nuclear receptor subfamily 4immunitygroup A member 1; assay: Agonist activity at nuclear orphan receptor Nur77 expressed in human BGC823 cells co-transfected with pLuc-3500 containing Nr4a1 promoter assessed as transcriptional activity; format: functional, cell-based; settings: BGC-823
[12] = molecular target: T1, Nuclear receptor subfamily 4immunitygroup A member 1; assay: Binding affinity to nuclear orphan receptor Nur77 by sedimentation equilibrium assay
BGC-823 [13] = assay: Antitumor activity against human BGC823 cells expressing Nur77-WT xenografted in athymic nude mouse BALB/c assessed as increase in apoptotic cells by TUNEL assay
[14] = molecular target: T1, Nuclear receptor subfamily 4immunitygroup A member 1; assay: Agonist activity at nuclear orphan receptor Nur77 in human BGC823 cells bearing beta-galactosidase expression vector assessed as transcriptional activation of thyroid receptor reporter gene after 12 hrs by luciferase assay; format: functional, cell-based; settings: BGC-823
BGC-823 [15] = assay: Induction of Nur77 mediated apoptosis in human BGC823 cells assessed as nuclear DNA condensation by flow cytometry assay; format: functional, cell-based
[16] = molecular target: Nuclear receptor subfamily 4 group A member 1 (Mus musculus) (UniProt P12813); assay: Agonist activity at Nur77 in insulin treated mouse C57BL/6 assessed as glucose-6-phosphatase mRNA after 60 mins by real-time PCR relative to control; format: functional
[17] = molecular target: Nuclear receptor subfamily 4 group A member 1 (Mus musculus) (UniProt P12813); assay: Agonist activity at Nur77 in wild-type mouse C57BL/6 assessed as phosphofructokinase mRNA at 50 mg/kg, ip after 300 mins by real-time PCR analysis; format: functional, organism-based; parameters: dose 50 mg/kg
BGC-823 [18] = assay: Induction of Nur77 mediated apoptosis in human BGC823 cells at 5 ug/ml after 48 hrs by flow cytometry assay
Mus musculus [19] = assay: Increase in blood glucose level in wild-type mouse C57BL/6 at 50 mg/kg, ip within 30 mins; format: functional; settings: route intraperitoneal; procedure, shortened: as §1
[20] = Antiproliferative activity against human H1299 cells assessed as number of viable cells after 72 hrs by MTT assay; format: functional, NCI-H1299
BGC-823 [21] = assay: Antitumor activity against human BGC823 cells expressing Nur77-WT xenografted in athymic nude mouse BALB/c assessed as tumor weight 13 mg/kg, ip twice a week after 4 weeks; format: functional, organism-based; parameters: dose 13 mg/kg
Procedure, shortened: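 BALB/c athymic nude mice (~16 g, 4 weeks old, 28 °C, sterile housing) inoculated subcutaneously with 0.05 ml BGC-823 cell suspension (wild-type, si-Nur77 or si-Ctrl sublines; 2.5×10^10 l-1), n = 6; after 1 week, Csn-B 13 mg kg-1 ip twice weekly or DMSO; tumors weighed at 4 weeks; means ± s.d., two-tailed t-test.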

[22] = molecular target: Nuclear receptor subfamily 4 group A member 1 (Mus musculus) (UniProt P12813); assay: Agonist activity at Nur77 in wild-type mouse assessed as transcriptional activation of luciferase reporter gene relative to control; format: functional
Procedure, shortened: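 Nur77, NurRE-luciferase reporter and β-galactosidase combined with in vivo transfection reagent and injected into tail vein of wild-type or Nr4a1-/- C57BL/6 mice (n = 5/group); 5 h later DMSO (50 μl) or Csn-B 50 mg kg-1 ip; liver lysate luciferase read 24 h post-injection; means ± s.e.m.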

[23] = molecular target: T1, Nuclear receptor subfamily 4immunitygroup A member 1; assay: Agonist activity at nuclear orphan receptor Nur77 expressed in human BGC823 cells co-transfected with fused GAL4-Nur77 assessed as transactivation after 12 hrs by luciferase reporter gene assay; format: functional, cell-based, BGC-823
[24] = molecular target: T1, Nuclear receptor subfamily 4immunitygroup A member 1; assay: Agonist activity at Nur77 expressed in human gastric cancer BGC823 assessed as transactivation in presence of siRNA against Nur77; format: functional; settings: Stomach
[25] = system: Mycobacterium tuberculosis; assay: Antimicrobial activity against Mycobacterium tuberculosis; format: functional, organism-based
[26] = molecular target: T1, Nuclear receptor subfamily 4immunitygroup A member 1; assay: Agonist activity at nuclear orphan receptor Nur77 expressed in human BGC823 cells co-transfected with fused GAL4-DBD assessed as transactivation after 12 hrs by luciferase reporter gene assay; format: functional, cell-based; settings: BGC-823
[27] = molecular target: Nuclear receptor subfamily 4 group A member 1 (Mus musculus) (UniProt P12813); assay: Agonist activity at Nur77 in wild-type mouse C57BL/6 assessed as pyruvate kinase mRNA at 50 mg/kg, ip after 300 mins by real-time PCR analysis; format: functional, organism-based; parameters: dose 50 mg/kg
[28] = molecular target: T1, Nuclear receptor subfamily 4immunitygroup A member 1; assay: Agonist activity at nuclear orphan receptor Nur77 in human BGC823 cells bearing beta-galactosidase expression vector assessed as transcriptional activation of retinoic acid receptor response element after 12 hrs by luciferase assay; format: functional, cell-based; settings: BGC-823
Mus musculus [29] = species: Mus musculus; assay: Reduction in blood glucose level in insulin treated mouse C57BL/6 within 30 mins; format: functional
Procedure, shortened: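 C57BL/6 mice fasted 5 h with water, then injected intraperitoneally with insulin (0.5 U kg-1), alone or with compound at 50 mg kg-1. Tail-vein blood glucose was read by glucometer at 15–300 min after treatment. Means ± s.e.m.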

CCCCCCCC(=O)c1c(O)cc(O)cc1CC(=O)OCC [CYTOSPORONE B]
Kd [1]: 1510 nM
Activity [2]: Active
Activity [3]: inactive
Activity [4]: inactive
Activity [5]: Active
Activity [6]: inactive
Activity (HepG2): Active
Activity [7]: inactive
fold change (FC) [8]: 3.05
Activity (Mus musculus [9]): 5.8 mM
Kd [10]: 740 nM
inhibition (L02): Active
inhibition (NIH3T3): Active
Activity [11]: Active
Activity [12]: Active
Activity (BGC-823 [13]): Active
Activity [14]: inactive
Activity (BGC-823 [15]): Active
fold change (FC) [16]: 6.23
Activity [17]: inactive
Activity (BGC-823 [18]): 63.5%
Activity (Mus musculus [19]): 11.4 mM
inhibition (INH) [20]: >=40%
Activity (BGC-823 [21]): Active
fold change (FC) [22]: 5
EC50 [23]: 0.278 nM
Activity [24]: inactive
IC50 [25]: 250 µg/mL (≈ 775 µM)
Activity [26]: inactive
Activity [27]: inactive
Activity [28]: inactive
fold change (FC) (Mus musculus [29]): 3
